From PubChem BioAssay
Hits are enriched below; roughly 0.72% of the tested compounds scored in any of these assays.
GSH fluor: compound fluoresces at 488/530 nm on GSH beads | GSH beads flow cytometry, compound fluorescence 488/530 nm; stronger effect = higher value | fluorescence (KMESF) at 10 µM | hit rate 0.25% among 190,000; in the data active means fluorescence above about 89;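 further: glutathione beads carrying GST-tagged Bcl family fusion proteins plus one bare bead set; values are compound well signal with DMSO vehicle wells as background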
DTT redox prof: compounds producing H2O2 with reducing agent – biochemical, NIH compound library profiling, artefact control for MLSCN library redox annotation, primary screen; DTT-dependent redox cycling H2O2, phenol red/HRP absorbance; 100% = 100 µM peroxide control, 0% = buffer; activation, % at 10 µM; hit rate 0.03% among 200,000;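 active means activation of at least 50% relative to the plate's high and low controls in the primary single-dose screen; inactive means activation below 50%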;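 further: compound incubated with DTT at 0.8 mM final as the reducing agent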
ABCB1 block: blocks JC-1 efflux by human ABCB1 transporter; hit rate 0.067% among 190,000; CCRF-Adr cells, flow cytometry; P08183; inhibition, % at 6.6 µM; in the data active means inhibition above about 40%;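 further: 0% = vehicle and 100% = reference inhibitor; higher value means more JC-1 retained so stronger ABCB1 efflux block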
Avidin fluor: compound fluoresces at 488/530 nm on avidin beads; compound fluorescence 488/530 nm, flow cytometry; stronger effect = higher value; fluorescence (KMESF) at 10 µM; hit rate 0.38% among 220,000; AID 1775; in the data active means fluorescence above about 47
ABCG2 block: human ABCG2 inhibition, ABCB1 as counter-screen; hit rate 0.1% among 190,000; Q9UNQ0; IgMXP3 cells, JC-1 efflux, flow cytometry; inhibition, % at 6.6 µM; AID 1325;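 active means inhibition above 80%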;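 further: 0% = DMSO and 100% = nicardipine control wells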
Target sequence (Q9UNQ0 whole entry, looked up): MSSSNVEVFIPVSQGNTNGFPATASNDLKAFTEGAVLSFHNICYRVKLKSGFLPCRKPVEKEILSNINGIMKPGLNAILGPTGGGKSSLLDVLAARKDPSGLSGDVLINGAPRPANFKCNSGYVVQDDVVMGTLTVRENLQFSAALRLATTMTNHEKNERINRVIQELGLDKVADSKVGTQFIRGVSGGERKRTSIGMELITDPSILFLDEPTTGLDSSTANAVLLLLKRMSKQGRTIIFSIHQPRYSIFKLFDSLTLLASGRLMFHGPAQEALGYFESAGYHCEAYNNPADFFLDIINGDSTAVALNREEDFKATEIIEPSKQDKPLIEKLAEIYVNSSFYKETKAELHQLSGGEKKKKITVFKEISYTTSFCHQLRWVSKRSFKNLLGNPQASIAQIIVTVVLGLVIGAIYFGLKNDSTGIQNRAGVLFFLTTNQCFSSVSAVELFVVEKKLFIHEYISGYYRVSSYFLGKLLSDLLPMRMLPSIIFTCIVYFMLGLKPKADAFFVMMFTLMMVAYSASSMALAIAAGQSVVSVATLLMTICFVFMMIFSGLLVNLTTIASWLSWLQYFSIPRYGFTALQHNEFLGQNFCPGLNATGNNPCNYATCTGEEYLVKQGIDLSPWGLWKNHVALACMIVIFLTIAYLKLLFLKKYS
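Measure – % inhibition of efflux relative to nicardipine and DMSO · Test system – ABCG2 IgMXP3 and barcoded ABCB1 CCRF-Adr cell mix · Control set – nicardipine as high control, DMSO as low control · Compound – one concentration, 6.6 µM final · Signal – flow cytometry of retained JC-1 fluorescence · Timing – 10 min exposure at 25 °C with rotation, no wash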
Starred values were filed as active, the others as inactive; nt = no result given; ! = not confirmed by another sample.

SMILES | GSH fluor | DTT redox prof | ABCB1 block | Avidin fluor | ABCG2 block
O=C(CSc1nnc(-c2ccncc2)o1)N1CCc2ccccc2C1 | 12 | 0 | 0 | 47* | 1
Cn1nc(-c2ccccc2)c(C(O)c2ccc(Cl)cc2)c1Cl (stereo not given) | 13 | 2 | 1 | 56* | 3
CC1C(=O)CCC1(C(=O)O)c1ccccc1 (stereo not given) | 13 | 0 | 0 | 49* | 1
COCCNC(=O)C1c2cc(OC)c(OC)cc2C(=O)N(C)C1c1cccnc1 (stereo not given) | 20 | -3 | 0 | 19 | 1
C=CCn1c(SCC(=O)NC(=O)NCc2ccco2)nc2sc(CC)cc2c1=O | 267* | 0 | 2 | 5 | 5
CCCOC(=O)c1ccc(NC(=O)c2ccoc2C)cc1 | 27 | 3 | 0 | 51* | 60
Cc1ccc(S(=O)(=O)N(C)C)cc1NC(=S)N1CCc2ccccc21 | 22 | -1 | 0 | 9 | 0
COC(=O)COc1cc(OCC(=O)OC)c2c(C)c(Cl)c(=O)oc2c1 | 2 | 0 | 1 | 13 | 27
CCn1c(Cc2ccccc2)nnc1SCC(=O)Nc1ccc(C)cc1 | 16 | 0 | 0 | 5 | 9
COc1cc2c(cc1OC)C(C(=O)NCc1cccnc1)C(c1cccnc1)N(C)C2=O (stereo not given) | 26 | 1 | -1 | 174* | -5
CC1Oc2ccccc2N(CC(=O)NCC2CCCO2)C1=O (stereo not given) | 20 | 0 | 1 | 54* | 22
CN(Cc1ccc(F)cc1)C(=O)c1ccc2c(c1)NC(=O)CS2 | 24 | 0 | 0 | 65* | 2
CCn1c(CC(=O)Nc2ccc(C)cc2)nnc1SCC(=O)NCCc1ccccc1 | 15 | 1 | 1 | 49* | 4
O=C(NCc1ccccn1)Nc1cccc(NC(=O)NCc2ccccn2)c1 | 64 | 0 | 1 | 5 | 2
NC(=O)C1=C[C@@H](c2ccc(C(F)(F)F)cc2)C[C@@H](OCCCCO)O1 | 18 | -1 | 2 | 7 | 3
COCc1cc(CN2CCCC2)c(O)c2ncccc12 | 14 | 0 | 0 | 66* | 1
Cc1cccc(C)c1NC(=O)c1c(-c2ccccc2)noc1C | 32 | 0 | 6 | 8 | 6
CCOC(=O)CSc1nc2cc3c(cc2cc1C)OCO3 | 12 | 0 | -1 | 72* | 21
Cc1cc(N2CCOCC2)nc(N)n1 | 26 | -1 | 0 | 9 | 1
O=C(/C=C/c1cccs1)Nc1ccc(Br)cn1 | 11 | 2 | 0 | 8 | 1
COCCn1c(SCC(=O)NCc2ccc3c(c2)OCO3)nc2ccccc2c1=O | 16 | -2 | 1 | 12 | 15
Cc1ccc(/C=C2/CCc3c([nH]c4ccccc34)C2=O)cc1 | 18 | 1 | 0 | 20 | 3
CCOC(=O)C(NC(=O)CC)(Nc1nc2c(s1)CCCC2)C(F)(F)F (stereo not given) | 156* | 2 | 1 | 7 | 0
COc1ccc(OC)c(NC(=O)CSc2nnc(CNC(=O)COc3ccc(Cl)cc3)o2)c1 | 15 | 0 | 1 | 68* | 55
CCOC(=O)c1sc(NC(=O)CSc2nc(C)cc(C)n2)c(C#N)c1C | 13 | 2 | 1 | 49* | 3
SMILES | GSH fluor | DTT redox prof | ABCB1 block | Avidin fluor | ABCG2 block
CCc1ccc2c(c1)c(N=NC1=NC(=O)CS1)c(O)n2C | 10 | -4 | 0 | 22 | 0
O=C(NCCNC(=O)C1CC2CCC1C2)C1CC2CCC1C2 (stereo not given) | 36 | 2 | 1 | 229* | 15
COC(=O)Cn1nc(C)c2ccccc2c1=O | 45 | 1 | 2 | 2 | 3
Cc1ccc(OCCC(=O)OCC(=O)Nc2ccc(Cl)cn2)cc1 | 272* | -1 | 0 | 7 | 0
Cc1ccccc1C1(CCN2CCCCC2)CCOC(C)(C)C1 (stereo not given) | 11 | -1 | 1 | 5 | 7
O=c1[nH]c(CSc2nc3ccccc3o2)nc2c1cnn2-c1ccccc1 | 255* | -1 | 0 | 8 | 1
O=C(Nc1ccc(Cl)cc1)C1=Cc2cc(Cl)ccc2OC1 | 13 | 0 | 0 | 48* | 1
CCN(CC)S(=O)(=O)c1ccc2oc(C(=O)O)c(C)c2c1 | 30 | 4 | 0 | 13 | 8
O=C(NC12CC3CC(CC(C3)C1)C2)N1CCN(C(=O)c2ccco2)CC1 | 16 | 0 | 0 | 13 | 14
Cc1ccc(C(=O)COC(=O)c2cc(=O)[nH]c3ccccc23)cc1C | 13 | 0 | 1 | 8 | 5
Cc1cc(C)c2[nH]c(O)c(N=NC3=NC(=O)CS3)c2c1 | nt | nt | nt | 124* | nt
Cc1nn(CC(=O)O)c(=O)c2ccccc12 | 263* | 0 | 0 | 7 | 1
CC1CCCC(C)N1C(=O)c1cccc2c1-c1ccccc1/C2=N/O (stereo not given) | 12 | 0 | 1 | 143* | 14
O=c1[nH][nH]cc1C=NCc1cccc(C(F)(F)F)c1 | 9 | -2 | 0 | 20 | 0
CC1=Nc2ccccc2/C1=C\c1nc(-c2ccccc2)oc1O | 69 | 0 | 1 | 9 | 2
CCOC(=O)c1cc(-c2ccc(C#N)cc2)nc2c1c(C)nn2CCC#N | 13 | 0 | 3 | 7 | 20
C=CCNC(=O)O/N=C/c1csc([N+](=O)[O-])c1 | nt | nt | nt | 3 | nt
O=C(O)/C=C\c1ccccc1Oc1ccc(F)cc1 | 70 | 0 | 0 | 89* | 13
CCOC(=O)N1CCN(CC(=O)Nc2cc(OCC)ccc2OCC)CC1 | 19 | -1 | 1 | 32 | 29
O=C(CCCn1c(=O)c2ccccc2n(Cc2ccccc2)c1=O)NCc1ccco1 | 10 | 0 | 1 | 60* | 5
Cc1ccc(Nc2nnc(SCC(=O)NCc3ccco3)s2)cc1 | 259* | -3 | 0 | 7 | 2
Cn1c(=O)c2c(nc(NCCCO)n2CCc2ccccc2)n(C)c1=O | 20 | -1 | 1 | 50* | 41
NC(=O)c1oc2ccccc2c1NC(=O)c1ccccc1 | 259* | 0 | 0 | 7 | 2
CCN(CC(=O)NCc1ccc(Cl)cc1)S(=O)(=O)c1ccc(NC(C)=O)cc1 | 10 | -2 | 0 | 13 | 8
Cc1onc(-c2ccccc2)c1C(=O)Nc1ccncc1 | 12 | 1 | 0 | 50* | 2
